Results reported in ChEMBL document CHEMBL5678806, “NMS-P937, an orally available, specific small-molecule polo-like kinase 1 inhibitor with antitumor activity in solid and hematologic malignancies” (Mol Cancer Ther, 2012).
Active and inactive are the calls of the source. No cut-off for these calls is given here.

Assays:
NCI-H1650 = assay: Antiproliferative activity against human NCI-H1650 cells assessed as inhibition of cell growth incubated for 72 hrs by cell-titer glo assay; type: functional, cell-based; conditions: NCI-H1650, 72 h
In short: (§1)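 Cells from ATCC or ECACC, kept in supplier-recommended medium with 1% penicillin-streptomycin at 37°C, 5% CO₂. Seeded at 10,000–30,000/cm² (adherent) or 100,000/mL (nonadherent) in medium with 10% fetal calf serum. Dosed after 24 h in duplicate with serial dilutions. Viable cells read by CellTiter-Glo 72 h later. IC50 from sigmoidal fit. At least two independent experiments.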

Activated CDC42 kinase 1 = Activated CDC42 kinase 1 (Homo sapiens, UniProt Q07912); assay: Inhibition of ACK1 (unknown origin) in presence of [gamma-33P]ATP
[1] = molecular target: Cytoplasmic tyrosine-protein kinase BMX (Homo sapiens) (UniProt P51813); assay: Inhibition of recombinant human Bmx assessed as residual activity at 0.1 uM relative to control
A2780 [2] = assay: Induction of cell cycle arrest in human A2780 cells assessed as accumulation of cells in G2/M phase by measuring PLK1 phosphorylation on Thr210 incubated for 24 hrs by Western blotting analysis; type: functional, cell-based; conditions: dose 0.02-0.2 µmol/L
In short: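 A2780 ovarian carcinoma cells treated 24 h with a range of concentrations, with DMSO and nocodazole controls. 20 µg protein extract separated by SDS-PAGE and immunoblotted with chemiluminescent detection. Probed for total and phospho-Thr210 PLK1, phospho-Ser10 histone H3, phospho-Thr199 NPM and phospho-Tyr15 CDK1. Total NPM, tubulin and total CDK1 served as loading controls.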

A2780 [3] = assay: Induction of DNA damage in human A2780 cells assessed as H2AX phosphorylation at 0.5 to 1 uM incubated for 8 hrs followed by compound washout and measured after 24 to 48 hrs by Western blotting analysis; type: functional, cell-based; conditions: dose 0.5-1 µM
IGROV-1 = assay: Antiproliferative activity against human IGROV-1 cells assessed as inhibition of cell growth incubated for 72 hrs by cell-titer glo assay; type: functional, cell-based; conditions: IGROV-1, 72 h
In short: (§2)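 Cells seeded at 10,000–30,000/cm² (adherent) or 100,000/mL (nonadherent) in medium with 10% fetal calf serum; after 24 h, treated in duplicate with serial dilutions for 72 h. Viable cell number read by CellTiter-Glo luminescence; IC50 from sigmoidal fit; at least two independent experiments.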

Ephrin type-A receptor 2 = Ephrin type-A receptor 2 (Homo sapiens, UniProt P29317); assay: Inhibition of EphA2 (unknown origin) in presence of [gamma-33P]ATP
CAMA-1 = assay: Antiproliferative activity against human CAMA-1 cells assessed as inhibition of cell growth incubated for 72 hrs by cell-titer glo assay; type: functional, cell-based; conditions: CAMA-1, 72 h
In short: (§3)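 Cells seeded 10,000–30,000/cm² (adherent) or 100,000/mL (suspension) in medium with 10% fetal calf serum; after 24 h treated in duplicate with serial dilutions for 72 h. Viable cells read by CellTiter-Glo luminescence; IC50 from sigmoidal fit; at least two independent experiments.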

[4] = molecular target: Serine/threonine-protein kinase tousled-like 2 (Homo sapiens, UniProt Q86UE8); assay: Inhibition of N-terminal 6His-tagged recombinant human TLK2 (388 to end residues) expressed in baculovirus infected Sf21 cells assessed as residual activity at 0.1 uM relative to control
A549 = assay: Antiproliferative activity against human A549 cells assessed as inhibition of cell growth incubated for 72 hrs by cell-titer glo assay; type: functional, cell-based; conditions: A549, 72 h; in short: as §3
[5] = molecular target: Maternal embryonic leucine zipper kinase (Homo sapiens) (UniProt Q14680); assay: Inhibition of MELK (unknown origin) at 10 micromol/L in presence of [gamma-33P]ATP relative to control; conditions: dose 10.0 µmol/L
MOLM-13 = assay: Antiproliferative activity against human MOLM-13 cells assessed as inhibition of cell growth incubated for 72 hrs by cell-titer glo assay; type: functional, cell-based; conditions: MOLM-13, 72 h; in short: as §1
A2780 [6] = assay: In vivo inhibition of PLK1 in human A2780 cells xenografted in nu/nu mouse assessed as decreased TCTP phosphorylation on Ser46 at 90 to 120 mg/kg, po administered for 6 to 12 hrs by Western blotting analysis; type: functional, organism-based; conditions: dose lower 90.0 mg/kg, dose upper […], time lower 6.0 hrs
[7] = molecular target: Eukaryotic translation initiation factor 2-alpha kinase 3 (Homo sapiens, UniProt Q9NZJ5); assay: Inhibition of PERK (unknown origin) in presence of [gamma-33P]ATP
[8] = molecular target: Tyrosine-protein kinase SYK (Homo sapiens, UniProt P43405); assay: Inhibition of N-terminal His6-tagged recombinant full-length human Syk expressed in baculovirus infected Sf21 cells assessed as residual activity at 0.1 uM relative to control
[9] = molecular target: Tyrosine-protein kinase receptor TYRO3 (Homo sapiens) (UniProt Q06418); assay: Inhibition of N-terminal His6-tagged recombinant human Rse (451 to end residues) expressed in baculovirus infected Sf21 cells assessed as residual activity at 0.1 uM relative to control
[10] = molecular target: Inhibitor of nuclear factor kappa-B kinase subunit beta (Homo sapiens) (UniProt O14920); assay: Inhibition of N-terminal His6 tagged recombinant full-length human IKKbeta expressed in baculovirus infected Sf21 cells assessed as residual activity at 1 uM relative to control
[11] = Antiproliferative activity against human COLO 206F cells assessed as inhibition of cell growth incubated for 72 hrs by cell-titer glo assay; type: functional, cell-based; in short: as §3
MDA-MB-231 = assay: Antiproliferative activity against human MDA-MB-231 cells assessed as inhibition of cell growth incubated for 72 hrs by cell-titer glo assay; type: functional, cell-based; conditions: MDA-MB-231, 72 h; in short: as §2
SU-DHL-8 = assay: Antiproliferative activity against human SU-DHL-8 cells assessed as inhibition of cell growth incubated for 72 hrs by cell-titer glo assay; type: functional, cell-based; conditions: SU-DHL-8, 72 h
[12] = AUC in nu/nu mouse at 10 mg/kg, po by LC-MS analysis; type: ADME, organism-based; conditions: in vivo
[13] = Inhibition of CDK2/CycA (unknown origin) in presence of [gamma-33P]ATP; set-up: species or system Homo sapiens
A498 = assay: Antiproliferative activity against human A498 cells assessed as inhibition of cell growth incubated for 72 hrs by cell-titer glo assay; type: functional, cell-based; conditions: A498, 72 h; in short: as §3
NCI-H2170 = assay: Antiproliferative activity against human NCI-H2170 cells assessed as inhibition of cell growth incubated for 72 hrs by cell-titer glo assay; type: functional, cell-based; conditions: NCI-H2170, 72 h; in short: as §1
[14] = Cmax in nu/nu mouse at 10 mg/kg, iv by LC-MS analysis; type: ADME, organism-based; conditions: in vivo
BT-474 = assay: Antiproliferative activity against human BT-474 cells assessed as inhibition of cell growth incubated for 72 hrs by cell-titer glo assay; type: functional, cell-based; conditions: BT-474, 72 h; in short: as §3
[15] = molecular target: Angiopoietin-1 receptor (Homo sapiens) (UniProt Q02763); assay: Inhibition of N-terminal His6-tagged recombinant human Tie2 (771 to end residues) expressed in baculovirus infected Sf21 cells assessed as residual activity at 0.1 uM relative to control
Insulin receptor = Insulin receptor (Homo sapiens, UniProt P06213); assay: Inhibition of N-terminal His6-tagged recombinant human IR (1005 to 1310 residues) expressed in baculovirus infected Sf21 cells assessed as residual activity at 1 uM relative to control

Sequence of Serine/threonine-protein kinase tousled-like 2 (Q86UE8 whole entry, looked up): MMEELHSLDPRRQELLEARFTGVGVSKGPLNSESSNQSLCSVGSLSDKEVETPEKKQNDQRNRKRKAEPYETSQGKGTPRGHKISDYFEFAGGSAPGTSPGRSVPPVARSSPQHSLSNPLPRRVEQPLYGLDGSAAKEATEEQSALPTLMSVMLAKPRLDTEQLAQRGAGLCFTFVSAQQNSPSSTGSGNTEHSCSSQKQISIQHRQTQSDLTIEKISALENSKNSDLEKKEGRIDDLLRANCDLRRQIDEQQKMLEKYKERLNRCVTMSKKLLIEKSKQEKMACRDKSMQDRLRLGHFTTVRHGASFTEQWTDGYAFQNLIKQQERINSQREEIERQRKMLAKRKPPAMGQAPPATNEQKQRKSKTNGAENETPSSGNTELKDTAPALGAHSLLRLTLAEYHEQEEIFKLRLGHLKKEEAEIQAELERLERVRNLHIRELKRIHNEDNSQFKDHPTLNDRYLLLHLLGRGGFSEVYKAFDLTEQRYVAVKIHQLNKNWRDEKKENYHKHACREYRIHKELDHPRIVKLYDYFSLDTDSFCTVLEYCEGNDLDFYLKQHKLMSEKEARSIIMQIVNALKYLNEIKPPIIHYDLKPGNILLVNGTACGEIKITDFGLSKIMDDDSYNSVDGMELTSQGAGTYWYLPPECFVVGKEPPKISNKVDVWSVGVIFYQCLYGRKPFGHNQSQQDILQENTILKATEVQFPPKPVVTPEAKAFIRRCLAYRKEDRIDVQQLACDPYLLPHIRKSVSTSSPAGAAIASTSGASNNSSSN
Sequence of Maternal embryonic leucine zipper kinase (Homo sapiens) (Q14680 whole entry, looked up): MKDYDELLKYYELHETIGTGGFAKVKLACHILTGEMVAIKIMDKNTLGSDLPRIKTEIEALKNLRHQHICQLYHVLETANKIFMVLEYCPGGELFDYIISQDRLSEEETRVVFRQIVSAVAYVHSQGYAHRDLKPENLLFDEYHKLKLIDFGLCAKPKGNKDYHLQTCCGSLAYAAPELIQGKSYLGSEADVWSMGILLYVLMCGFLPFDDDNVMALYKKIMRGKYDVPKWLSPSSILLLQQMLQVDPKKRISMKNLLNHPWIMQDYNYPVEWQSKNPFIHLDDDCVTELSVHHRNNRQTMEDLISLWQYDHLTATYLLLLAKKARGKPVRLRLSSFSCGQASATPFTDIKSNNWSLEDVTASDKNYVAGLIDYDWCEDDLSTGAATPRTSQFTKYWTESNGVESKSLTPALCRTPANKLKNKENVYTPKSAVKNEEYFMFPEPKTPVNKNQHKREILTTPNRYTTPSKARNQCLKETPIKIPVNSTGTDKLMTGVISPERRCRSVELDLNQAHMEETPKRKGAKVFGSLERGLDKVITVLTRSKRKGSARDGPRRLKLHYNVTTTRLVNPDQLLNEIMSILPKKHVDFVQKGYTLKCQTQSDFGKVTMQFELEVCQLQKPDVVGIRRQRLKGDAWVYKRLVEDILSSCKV
Sequence of Inhibitor of nuclear factor kappa-B kinase subunit beta (Homo sapiens) (O14920 whole entry): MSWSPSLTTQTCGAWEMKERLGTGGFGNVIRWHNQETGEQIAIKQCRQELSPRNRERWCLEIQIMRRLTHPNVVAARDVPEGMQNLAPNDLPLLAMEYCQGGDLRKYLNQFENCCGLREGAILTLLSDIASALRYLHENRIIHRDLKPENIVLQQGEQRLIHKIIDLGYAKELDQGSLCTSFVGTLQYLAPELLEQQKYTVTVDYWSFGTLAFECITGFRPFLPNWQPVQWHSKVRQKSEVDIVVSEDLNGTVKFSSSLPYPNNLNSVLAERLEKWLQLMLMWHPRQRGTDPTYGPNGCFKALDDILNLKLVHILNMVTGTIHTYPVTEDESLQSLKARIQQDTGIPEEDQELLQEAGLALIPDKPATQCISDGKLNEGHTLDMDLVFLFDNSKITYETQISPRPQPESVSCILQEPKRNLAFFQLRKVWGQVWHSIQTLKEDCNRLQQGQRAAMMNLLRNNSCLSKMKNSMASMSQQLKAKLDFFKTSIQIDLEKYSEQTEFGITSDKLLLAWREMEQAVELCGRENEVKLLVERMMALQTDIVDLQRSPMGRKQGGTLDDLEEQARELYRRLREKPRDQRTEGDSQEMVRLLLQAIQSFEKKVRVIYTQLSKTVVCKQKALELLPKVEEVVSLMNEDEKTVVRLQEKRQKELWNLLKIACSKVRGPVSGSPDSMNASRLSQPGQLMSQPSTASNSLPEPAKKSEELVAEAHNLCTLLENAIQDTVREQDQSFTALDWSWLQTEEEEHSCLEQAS
Sequence of Eukaryotic translation initiation factor 2-alpha kinase 3 (Q9NZJ5 whole entry): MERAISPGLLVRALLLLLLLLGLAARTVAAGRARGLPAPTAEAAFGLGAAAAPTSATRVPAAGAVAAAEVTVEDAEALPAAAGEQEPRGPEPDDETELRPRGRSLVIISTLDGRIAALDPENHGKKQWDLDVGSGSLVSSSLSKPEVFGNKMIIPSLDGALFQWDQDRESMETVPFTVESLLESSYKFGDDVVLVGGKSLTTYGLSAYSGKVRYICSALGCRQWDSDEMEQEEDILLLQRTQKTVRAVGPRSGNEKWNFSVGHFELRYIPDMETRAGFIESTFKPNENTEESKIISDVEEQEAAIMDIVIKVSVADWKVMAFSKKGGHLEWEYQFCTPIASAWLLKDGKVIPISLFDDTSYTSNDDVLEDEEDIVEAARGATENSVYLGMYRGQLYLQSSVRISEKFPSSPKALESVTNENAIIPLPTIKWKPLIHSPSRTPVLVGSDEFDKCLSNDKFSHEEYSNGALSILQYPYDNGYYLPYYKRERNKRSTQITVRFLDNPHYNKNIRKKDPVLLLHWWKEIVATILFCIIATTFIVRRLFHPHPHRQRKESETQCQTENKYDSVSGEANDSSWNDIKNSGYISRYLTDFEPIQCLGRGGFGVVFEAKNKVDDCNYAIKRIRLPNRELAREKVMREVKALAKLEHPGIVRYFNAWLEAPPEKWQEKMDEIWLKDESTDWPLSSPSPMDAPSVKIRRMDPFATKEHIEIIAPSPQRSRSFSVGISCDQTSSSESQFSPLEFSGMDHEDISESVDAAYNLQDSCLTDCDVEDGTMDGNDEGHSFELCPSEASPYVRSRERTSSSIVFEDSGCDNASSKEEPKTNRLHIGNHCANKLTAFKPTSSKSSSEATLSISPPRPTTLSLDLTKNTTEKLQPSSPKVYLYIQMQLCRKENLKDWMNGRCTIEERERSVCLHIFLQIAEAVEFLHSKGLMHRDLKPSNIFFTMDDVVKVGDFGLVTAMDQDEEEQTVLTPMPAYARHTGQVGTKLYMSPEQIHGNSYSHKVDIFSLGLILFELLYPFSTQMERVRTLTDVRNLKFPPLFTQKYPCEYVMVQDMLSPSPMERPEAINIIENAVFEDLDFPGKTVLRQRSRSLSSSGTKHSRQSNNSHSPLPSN
Sequence of Ephrin type-A receptor 2 (P29317 whole entry): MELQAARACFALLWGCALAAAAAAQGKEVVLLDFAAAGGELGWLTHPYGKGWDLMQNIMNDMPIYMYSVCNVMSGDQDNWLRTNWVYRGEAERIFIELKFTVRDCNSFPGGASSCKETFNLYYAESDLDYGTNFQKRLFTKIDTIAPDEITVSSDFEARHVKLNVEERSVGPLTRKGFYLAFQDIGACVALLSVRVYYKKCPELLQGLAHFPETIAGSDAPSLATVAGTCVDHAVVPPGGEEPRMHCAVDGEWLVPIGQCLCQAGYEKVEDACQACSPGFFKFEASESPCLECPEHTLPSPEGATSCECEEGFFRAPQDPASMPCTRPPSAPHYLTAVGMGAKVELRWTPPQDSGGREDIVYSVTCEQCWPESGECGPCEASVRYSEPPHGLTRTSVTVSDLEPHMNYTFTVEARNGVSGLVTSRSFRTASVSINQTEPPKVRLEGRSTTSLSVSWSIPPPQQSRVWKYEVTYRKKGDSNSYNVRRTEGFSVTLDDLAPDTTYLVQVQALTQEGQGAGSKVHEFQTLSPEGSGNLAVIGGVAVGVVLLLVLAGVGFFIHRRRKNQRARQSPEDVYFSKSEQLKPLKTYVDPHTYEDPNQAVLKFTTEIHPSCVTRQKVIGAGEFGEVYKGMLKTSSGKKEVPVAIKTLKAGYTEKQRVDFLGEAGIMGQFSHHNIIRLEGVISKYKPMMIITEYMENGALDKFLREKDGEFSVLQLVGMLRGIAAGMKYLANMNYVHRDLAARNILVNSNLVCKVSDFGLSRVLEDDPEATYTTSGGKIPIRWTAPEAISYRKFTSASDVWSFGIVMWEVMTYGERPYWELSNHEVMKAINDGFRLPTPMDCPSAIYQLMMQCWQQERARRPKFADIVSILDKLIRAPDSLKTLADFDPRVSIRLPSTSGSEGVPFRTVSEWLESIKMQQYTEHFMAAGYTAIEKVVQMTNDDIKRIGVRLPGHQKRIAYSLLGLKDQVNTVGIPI
Sequence of Cytoplasmic tyrosine-protein kinase BMX (Homo sapiens) (P51813 whole entry): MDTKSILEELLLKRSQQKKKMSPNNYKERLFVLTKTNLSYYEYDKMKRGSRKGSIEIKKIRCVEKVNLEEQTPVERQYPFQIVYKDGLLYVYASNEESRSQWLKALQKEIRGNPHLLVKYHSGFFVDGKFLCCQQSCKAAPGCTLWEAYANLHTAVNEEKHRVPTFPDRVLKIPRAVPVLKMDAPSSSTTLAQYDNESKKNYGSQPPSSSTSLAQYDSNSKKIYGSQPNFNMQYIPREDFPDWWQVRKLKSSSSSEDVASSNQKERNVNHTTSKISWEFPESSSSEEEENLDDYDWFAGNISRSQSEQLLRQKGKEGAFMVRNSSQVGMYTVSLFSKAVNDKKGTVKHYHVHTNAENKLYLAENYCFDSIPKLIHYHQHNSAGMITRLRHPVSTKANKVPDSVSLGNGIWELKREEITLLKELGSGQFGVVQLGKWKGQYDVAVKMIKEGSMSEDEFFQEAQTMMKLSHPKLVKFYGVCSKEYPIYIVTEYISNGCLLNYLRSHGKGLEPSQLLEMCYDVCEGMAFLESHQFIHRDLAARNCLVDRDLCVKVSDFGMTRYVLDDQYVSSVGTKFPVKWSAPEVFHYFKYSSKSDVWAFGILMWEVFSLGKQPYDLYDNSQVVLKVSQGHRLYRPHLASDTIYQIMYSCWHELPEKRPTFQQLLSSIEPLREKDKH

`CN1CCN(c2ccc(OC(F)(F)F)c(Nc3ncc4c(n3)-c3c(c(C(N)=O)nn3CCO)CC4)c2)CC1` [ONVANSERTIB] showed an IC50 (NCI-H1650) of 2.42 µM, an IC50 (Activated CDC42 kinase 1) of over 10 µM and an Activity [1] of 83%. For the same compound, the Activity (A2780 [2]) was “Dose-Dependent Effect”, the Activity (A2780 [3]) was “Active” and the IC50 (IGROV-1) was 0.054 µM. For the same compound, the IC50 (Ephrin type-A receptor 2) was over 10 µM, the IC50 (CAMA-1) was 0.35 µM and the Activity [4] was 182%. The IC50 (A549) was 0.175 µM, the inhibition [5] was 95.5% and the IC50 (MOLM-13) was 0.022 µM. The inhibition (A2780 [6]) was “Active”, the IC50 [7] was over 10 µM and the Activity [8] was 96%. For the same compound, the Activity [9] was 137%, the Activity [10] was 127% and the IC50 [11] was 0.093 µM. The IC50 (MDA-MB-231) was 0.172 µM, the IC50 (SU-DHL-8) was 0.031 µM and the AUC [12] was 2 µM·h. It also gave an IC50 [13] of over 10 µM, an IC50 (A498) of 1.07 µM and an IC50 (NCI-H2170) of 0.015 µM. It also gave a Cmax [14] of 8.3 µM, an IC50 (BT-474) of 0.156 µM and an Activity [15] of 113%. For the same compound, the Activity (Insulin receptor) was 90%.
